Measurements reported in article PMC7340344 (Journal of medicinal chemistry, 2020).
Counter-ions that a name gives are not always drawn.

Columns and labels:
LSD1 = LSD1 (Homo sapiens, UniProt O60341); assay: Inhibition of LSD1; type: biochemical
HAT domain of human p300 = target: T1, HAT domain of human p300 (Homo sapiens, UniProt Q09472); assay: Inhibition of p300-HAT; type: biochemical; conditions: for inhibitory activity against p300 HAT (in words): tested up to 10 μM; for inhibition at 10 µM: read-out: % inhibition at 10 μM, compound at 10 μM; for activity reduction as compared to 12: ratio of p300 HAT IC50 to that of compound 12
T1 sequence (Q09472 1195-1673): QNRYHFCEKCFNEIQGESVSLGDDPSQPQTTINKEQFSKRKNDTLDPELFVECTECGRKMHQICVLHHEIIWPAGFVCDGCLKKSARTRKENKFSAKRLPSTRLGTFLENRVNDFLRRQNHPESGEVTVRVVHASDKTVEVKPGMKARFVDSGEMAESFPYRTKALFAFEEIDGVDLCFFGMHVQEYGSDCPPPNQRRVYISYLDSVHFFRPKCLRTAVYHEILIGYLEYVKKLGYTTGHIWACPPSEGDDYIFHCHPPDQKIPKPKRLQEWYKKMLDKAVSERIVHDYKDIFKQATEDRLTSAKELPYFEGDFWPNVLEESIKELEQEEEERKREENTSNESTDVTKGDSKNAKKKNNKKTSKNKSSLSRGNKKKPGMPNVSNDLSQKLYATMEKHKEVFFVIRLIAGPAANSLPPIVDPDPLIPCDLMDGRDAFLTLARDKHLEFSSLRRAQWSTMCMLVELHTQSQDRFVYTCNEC

p300 HAT and histone H4 = target: T2, p300 HAT and histone H4 (Homo sapiens, UniProt Q09472); assay: Alpha assay, binding between p300 HAT and histone H4 peptide
T2 sequence (Q09472 1287-1663 limits assumed): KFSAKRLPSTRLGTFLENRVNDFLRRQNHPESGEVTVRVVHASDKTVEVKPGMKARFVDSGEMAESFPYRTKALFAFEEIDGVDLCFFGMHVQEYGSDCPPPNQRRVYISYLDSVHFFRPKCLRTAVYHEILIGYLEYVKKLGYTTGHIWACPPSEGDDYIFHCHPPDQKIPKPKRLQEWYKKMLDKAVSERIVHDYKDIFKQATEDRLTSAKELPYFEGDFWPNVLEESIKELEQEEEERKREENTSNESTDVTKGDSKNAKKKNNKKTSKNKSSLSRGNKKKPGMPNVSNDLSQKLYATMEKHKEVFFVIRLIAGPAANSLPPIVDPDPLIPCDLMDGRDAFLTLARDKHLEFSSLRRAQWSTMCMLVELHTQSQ

Kasumi-1 leukemia cells = assay: Western blot of cellular histone acetylation; type: cell-based; conditions: Kasumi-1 cells, 12h, 5 and 10 μM
Outline: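 Kasumi-1 cells (10^6/well) were exposed to test compound at 0, 5 and 10 μM for 12 h. Total histones were extracted by kit, and 2 μg per lane were separated by SDS-PAGE and transferred to PVDF. Blots were probed with antibodies to H3K9Ac, H3K18Ac, H3K27Ac and total H3, then with an anti-rabbit IgG secondary.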

Compound | inhibitory activity against p300 HAT (in words) (HAT domain of human p300) | also measured
CC(C)(C)c1ccc(-c2cc(C(=O)NCC3CCNCC3)sc2-c2ccc(C(C)(C)C)cc2)cc1 [Compound 1, 4,5-bis(4-(tert-Butyl)phenyl)-N-(piperidin-4-ylmethyl)thiophene-2-carboxamide hydrochloride] | – | inhibition of LSD1 activity at 50 μM (LSD1): did not significantly inhibit
CC(C)(C)c1ccc(-c2sc(C(=O)NCC3CCNCC3)cc2-c2ccc(CN3CCNCC3)cc2)cc1 [Compound 7, 5-(4-(tert-Butyl)phenyl)-4-(4-(piperazin-1-ylmethyl)phenyl)-N-(piperidin-4-ylmethyl)thiophene-2-carboxamide hydrochloride] | almost inactive | –
CC(C)(C)c1ccc(-c2sc(C(=O)NCC3CCNCC3)cc2-c2ccoc2)cc1 [Compound 8, 5-(4-(tert-Butyl)phenyl)-4-(furan-3-yl)-N-(piperidin-4-ylmethyl)thiophene-2-carboxamide hydrochloride] | – | inhibition at 10 µM (HAT domain of human p300): ~30%
CC(C)(C)c1ccc(-c2sc(C(=O)NCC3CCNCC3)cc2-c2cccnc2)cc1 [Compound 9, 5-(4-(tert-Butyl)phenyl)-N-(piperidin-4-ylmethyl)-4-(pyridin-3-yl)thiophene-2-carboxamide hydrochloride] | – | inhibition at 10 µM (HAT domain of human p300): ~30%
COc1ccc(-c2ccc(-c3cc(CNCC4CCNCC4)sc3-c3ccc(-c4ccc(OC)cc4)cc3)cc2)cc1 [Compound 10, 1-(4,5-bis(4’-Methoxy-[1,1’-biphenyl]-4-yl)thiophen-2-yl)-N-(piperidin-4-ylmethyl)methanamine hydrochloride] | – | activity reduction as compared to 3 (HAT domain of human p300; removal of the carbonyl group): ~ 50%
CC(C)(C)c1ccc(-c2cc(COCC3CCNCC3)sc2-c2ccc(C(C)(C)C)cc2)cc1 [Compound 13, 4-(((4,5-bis(4-(tert-Butyl)phenyl)thiophen-2-yl)methoxy)methyl)piperidine hydrochloride] | complete loss of inhibitory activity | –
CC(C)(C)c1ccc(-c2cc(CNC3CCNCC3)sc2-c2ccc(C(C)(C)C)cc2)cc1 [Compound 14, N-((4,5-bis(4-(tert-Butyl)phenyl)thiophen-2-yl)methyl)piperidin-4-amine hydrochloride] | – | activity reduction as compared to 12 (HAT domain of human p300): ~ 8 fold
CC(C)(C)c1ccc(-c2cc(CNCCC3CCNCC3)sc2-c2ccc(C(C)(C)C)cc2)cc1 [Compound 15, N-((4,5-bis(4-(tert-Butyl)phenyl)thiophen-2-yl)methyl)-2-(piperidin-4-yl)ethanamine hydrochloride] | – | activity reduction as compared to 12 (HAT domain of human p300): ~3 fold
CC(C)(C)c1ccc(-c2cc(CN3CCNCC3)sc2-c2ccc(C(C)(C)C)cc2)cc1 [Compound 18, 1-((4,5-bis(4-(tert-Butyl)phenyl)thiophen-2-yl)methyl)piperazine hydrochloride] | Loss of activity | –
CC(C)(C)c1ccc(-c2cc(CN3CCOCC3)sc2-c2ccc(C(C)(C)C)cc2)cc1 [Compound 19, 4-((4,5-bis(4-(tert-Butyl)phenyl)thiophen-2-yl)methyl)morpholine hydrochloride] | Loss of activity | –
CCCCc1ccc(-c2cc(CNCC3CCNCC3)sc2-c2ccc(CCCC)cc2)cc1 [Compound 23, 1-(4,5-bis(4-Butylphenyl)thiophen-2-yl)-N-(piperidin-4-ylmethyl)methanamine hydrochloride] | Loss of activity | –
CC(C)(C)c1ccc(-c2cc(CNCC3CCNCC3)sc2-c2ccc(CN)cc2)cc1 [Compound 26, 1-(5-(4-(Aminomethyl)phenyl)-4-(4-(tert-butyl)phenyl)thiophen-2-yl)-N-(piperidin-4-ylmethyl)methanamine hydrochloride] | – | activity reduction as compared to 12 (HAT domain of human p300): ~ 3 fold
CC(C)(C)c1ccc(-c2sc(CNCC3CCNCC3)cc2-c2ccc(CN)cc2)cc1 [Compound 27, 1-(4-(4-(Aminomethyl)phenyl)-5-(4-(tert-butyl)phenyl)thiophen-2-yl)-N-(piperidin-4-ylmethyl)-methanamine hydrochloride] | major activity loss | –
NCc1ccc(-c2cc(CNCC3CCNCC3)sc2-c2ccc(CN)cc2)cc1 [Compound 28, ((5-(((Piperidin-4-ylmethyl)amino)methyl)thiophene-2,3-diyl)bis(4,1-phenylene))dimethanamine hydrochloride] | inactive | effect on binding between p300 HAT and histone H4 (in words) (p300 HAT and histone H4): not interfered; cellular acetylation of histone H3K9, H3K18 and H3K27 (Kasumi-1 leukemia cells): no significant activity
OCc1ccc(-c2cc(CNCC3CCNCC3)sc2-c2ccc(CO)cc2)cc1 [Compound 29, ((5-(((Piperidin-4-ylmethyl)amino)methyl)thiophene-2,3-diyl)bis(4,1-phenylene))dimethanol hydrochloride] | weak inhibitor | –
c1cc(-c2cc(CNCC3CCNCC3)sc2-c2ccoc2)co1 [Compound 30, 1-(4,5-di(Furan-3-yl)thiophen-2-yl)-N-(piperidin-4-ylmethyl)methanamine hydrochloride] | very low activity | –
COc1ccc(-c2cc(CNCC3CCNCC3)sc2-c2ccc(OC)c(OC)c2)cc1OC [Compound 31, 1-(4,5-bis(3,4-Dimethoxyphenyl)thiophen-2-yl)-N-(piperidin-4-ylmethyl)methanamine hydrochloride] | Lack of inhibition | –
c1ccc(-c2cccc(-c3cc(CNCC4CCNCC4)sc3-c3cccc(-c4ccccc4)c3)c2)cc1 [Compound 32, 1-(4,5-di([1,1’-Biphenyl]-3-yl)thiophen-2-yl)-N-(piperidin-4-ylmethyl)methanamine hydrochloride] | Lack of inhibition | –
CC(C)(C)c1ccc(-c2sc(CNCC3CCNCC3)c(Br)c2-c2ccc(C(C)(C)C)cc2)cc1 [Compound 33, 1-(3-Bromo-4,5-bis(4-(tert-butyl)phenyl)thiophen-2-yl)-N-(piperidin-4-ylmethyl)methanamine hydrochloride] | – | activity reduction as compared to 12 (HAT domain of human p300): ~ 3 fold
CC(C)(C)c1ccc(-c2cc(CNCC3CCNCC3)oc2-c2ccc(C(C)(C)C)cc2)cc1 [Compound 34, 1-(4,5-bis(4-(tert-Butyl)phenyl)furan-2-yl)-N-(piperidin-4-ylmethyl)methanamine hydrochloride] | – | IC50 (HAT domain of human p300): 4.9 µM
c1cc(-c2ccc(-c3cc(CNCC4CCNCC4)oc3-c3ccc(-c4ccoc4)cc3)cc2)co1 [Compound 35, 1-(4,5-bis(4-(Furan-3-yl)phenyl)furan-2-yl)-N-(piperidin-4-ylmethyl)methanamine hydrochloride] | – | IC50 (HAT domain of human p300): 3 µM
CC(C)(C)c1ccc(-c2nc(CNCC3CCNCC3)sc2-c2ccc(C(C)(C)C)cc2)cc1 [Compound 37, 1-(4,5-bis(4-(tert-Butyl)phenyl)thiazol-2-yl)-N-(piperidin-4-ylmethyl)methanamine hydrochloride] | – | activity reduction as compared to 12 (HAT domain of human p300): more than 13 fold
CC(C)(C)c1ccc(-c2csc(CNCC3CCNCC3)n2)cc1 [Compound 38, 1-(4-(4-(tert-Butyl)phenyl)thiazol-2-yl)-N-(piperidin-4-ylmethyl)methanamine hydrochloride] | Loss of activity | –
CC(C)(C)c1ccc(-c2csc(C(=O)NCC3CCNCC3)n2)cc1 [Compound 39, 4-(4-(tert-Butyl)phenyl)-N-(piperidin-4-ylmethyl)thiazole-2-carboxamide hydrochloride] | Loss of activity | –
N-((5,6-bis(4-(Furan-3-yl)phenyl)pyrazin-2-yl)methyl)piperidin-4-amine hydrochloride [Compound 40] | significantly less active than its thiophene analog 11 | –
